The text below walks through data of ChEMBL document CHEMBL1129387, “Synthesis and biological activity of 1 alpha, 25-dihydroxy-18-norvitamin D3 and 1 alpha, 25-dihydroxy-18,19-dinorvitamin D3” (1996).

Molecules are shown by their SMILES. “And” between values parts separate entries of the source, which are not always exact repeats. Equal entries are not always repeated.

The species entered for test [1] is Rattus norvegicus. Kind of test: Support of Intestinal Calcium Transport mobilization response of Vitamin D-Deficient Rats on a low-calcium diet(amount 1000 pmol). Type of test: functional. The procedure, abridged:
(§1)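 Vitamin D-deficient weanling male rats kept on a 0.02% Ca diet. Compound given intraperitoneally daily for 7 days in 0.1 mL of 95:5 propylene glycol/ethanol; controls got vehicle. Killed 24 h after the last dose. Intestinal Ca transport by everted sac (proximal 10 cm), reported as S/M ratio. At least 5 rats/group; mean ± SEM; Student's t-test.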

The species entered for test [2] is Rattus norvegicus. Kind of test: Support of Serum Calcium Transport mobilization response of Vitamin D-Deficient Rats on a low-calcium diet(amount 130 pmol). Type of test: functional, organism-based. In short, it runs like this: (§2)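 Weanling male rats deficient in vitamin D, held on a low-calcium (0.02% Ca) diet, dosed intraperitoneally each day for 7 days in 0.1 mL of 95:5 propylene glycol/ethanol, with vehicle controls. Serum calcium was measured by automatic titrator 24 h after the last dose as the index of bone calcium mobilization. At least 5 rats/group; mean ± SEM; Student's t-test.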

Test [3] is filed under the species Rattus norvegicus. The test can be described thus: Support of Intestinal Calcium Transport mobilization response of Vitamin D-Deficient Rats on a low-calcium diet(amount 260 pmol). The format is functional. In short, it runs like this: as §1
For test [4], the species on record is Rattus norvegicus. Kind of test: Support of Serum Calcium Transport mobilization response of Vitamin D-Deficient Rats on a low-calcium diet(amount 1000 pmol). The format is functional, organism-based. The procedure, abridged:
as §2

For test [5], the species on record is Rattus norvegicus. Kind of test: Support of Intestinal Calcium Transport mobilization response of Vitamin D-Deficient Rats on a low-calcium diet(amount 500 pmol). Type of test: functional. In short, it runs like this: as §1
For test [6], the species on record is Rattus norvegicus. Kind of test: Support of Serum Calcium Transport mobilization response of Vitamin D-Deficient Rats on a low-calcium diet(amount 260 pmol). Type of test: functional, organism-based. In short, it runs like this: as §2
The species named for test [7] is Rattus norvegicus. The test can be described thus: Support of Intestinal Calcium Transport mobilization response of Vitamin D-Deficient Rats on a low-calcium diet(amount 130 pmol). Type of test: functional. The procedure, abridged:
as §1

Test [8] is filed under the species Rattus norvegicus. The test can be described thus: Support of Serum Calcium Transport mobilization response of Vitamin D-Deficient Rats on a low-calcium diet(amount 500 pmol). Type of test: functional, organism-based. In short, it runs like this: as §2
Test [9] relates to Rattus norvegicus. Kind of test: Bone Calcium mobilization response of Vitamin D-Deficient Rats to a single Intravenous Injection of (amount 260 pmol). Type of test: functional, organism-based. The procedure, abridged:
(§3)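 Vitamin D-deficient weanling male rats, 3 weeks on a 0.47% Ca diet then 1 week on 0.02% Ca. A single intravenous dose was given in 0.1 mL of 95:5 propylene glycol/ethanol, with vehicle controls. Serum calcium was measured by automatic titrator 24 h after dosing. The rise in serum Ca on the low-Ca diet is taken as bone calcium mobilization. At least 5 rats/group; mean ± SEM.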

Test [10] is filed under the species Rattus norvegicus. Kind of test: Intestinal Calcium Transport mobilization response of Vitamin D-Deficient Rats on a low-calcium diet(amount 500 pmol). The format is functional. In short, it runs like this: as §1
Test [11] is filed under the species Rattus norvegicus. Kind of test: Serum Calcium Transport mobilization response of Vitamin D-Deficient Rats on a low-calcium diet(amount 500 pmol). Type of test: functional, organism-based. In short, it runs like this:
as §2

Test [12] concerns Rattus norvegicus. The test can be described thus: Intestinal Calcium Transport mobilization response of Vitamin D-Deficient Rats to a single Intravenous Injection of D3 (amount 260 pmol). Type of test: functional. In short, it runs like this: (§4)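 Vitamin D-deficient weanling male rats, 3 weeks on a 0.47% Ca diet then 1 week on 0.02% Ca. A single intravenous dose was given in 0.1 mL of 95:5 propylene glycol/ethanol, with vehicle controls. After 24 h, the proximal 10 cm of intestine was taken for everted-sac calcium transport, expressed as serosal:mucosal (S/M) Ca ratio. At least 5 rats/group; mean ± SEM.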

The test system of test [13] is Rattus norvegicus. Kind of test: Intestinal Calcium Transport mobilization response of Vitamin D-Deficient Rats to a single Intravenous Injection amount 260 pmol). The format is functional. The procedure, abridged:
as §4

Test [14] relates to Rattus norvegicus. The test can be described thus: Bone Calcium mobilization response of Vitamin D-Deficient Rats to a single Intravenous Injection (amount 260 pmol). The format is functional, organism-based. In short, it runs like this: as §3
Test [15] is filed under the species Rattus norvegicus. The test can be described thus: Support of Intestinal Calcium Transport mobilization response of Vitamin D-Deficient Rats on a low-calcium diet(amount 1300 pmol). Type of test: functional. In short, it runs like this: as §1
The species named for test [16] is Rattus norvegicus. Kind of test: Support of Intestinal Calcium Transport mobilization response of Vitamin D-Deficient Rats on a low-calcium diet(amount 650 pmol). The format is functional. The procedure, abridged:
as §1

The species entered for test [17] is Rattus norvegicus. Kind of test: Support of Serum Calcium Transport mobilization response of Vitamin D-Deficient Rats on a low-calcium diet(amount 650 pmol). The format is functional, organism-based. In short, it runs like this: as §2
The species named for test [18] is Rattus norvegicus. Kind of test: Support of Serum Calcium Transport mobilization response of Vitamin D-Deficient Rats on a low-calcium diet(amount 1300 pmol). Type of test: functional, organism-based. The procedure, abridged: as §2

Regarding `C[C@H](CCCC(C)(C)O)C1CC[C@H]2/C(=C/C=C3C[C@@H](O)C[C@H](O)C3)CCC[C@H]12` (some centres undefined), the “Ca2+ transport” value in the test listed under Rattus norvegicus [1] came to 6.9; in the test filed under Rattus norvegicus [3], 4.8; in the test listed under Rattus norvegicus [5] it was 6.2; in the test filed under Rattus norvegicus [7], 3.7. For the same compound, the Serum Ca2+ was 4.8 in the test listed under Rattus norvegicus [2], 5.5 in the test filed under Rattus norvegicus [4], 4.9 in the test listed under Rattus norvegicus [6] and 5.6 in the test listed under Rattus norvegicus [8].

For the compound `C=C1/C(=C\C=C2/CCC[C@]3(C)[C@@H]([C@H](C)CCCC(C)(C)O)CC[C@@H]23)C[C@@H](O)C[C@@H]1O` [CALCITRIOL], the Serum Ca2+ in the test with Rattus norvegicus [9] is 4.8; in the test filed under Rattus norvegicus [2], 5.8; in the test filed under Rattus norvegicus [11], 5.5; in the test listed under Rattus norvegicus [6], 5.4 and 7.1. In addition, the “Ca2+ transport” value came to 7.6 in the test filed under Rattus norvegicus [3], 5.7 in the test filed under Rattus norvegicus [10], 6.8 in the test listed under Rattus norvegicus [7] and 5 in the test with Rattus norvegicus [12].

For `C=C1/C(=C\C=C2/CCC[C@@H]3C([C@H](C)CCCC(C)(C)O)CC[C@@H]23)C[C@@H](O)C[C@@H]1O` (some centres undefined), the “Ca2+ transport” value in the test with Rattus norvegicus [13] was 3.9; in the test filed under Rattus norvegicus [15], 5.5; in the test listed under Rattus norvegicus [16], 5.4; in the test listed under Rattus norvegicus [10] it was 4.1. Also, the Serum Ca2+ in the test with Rattus norvegicus [14] was 4.4; in the test listed under Rattus norvegicus [17] it was 5.2; in the test listed under Rattus norvegicus [18] it was 5.6; in the test filed under Rattus norvegicus [11] it was 5.1.
